From PubChem BioAssay AID540312 (Sanford-Burnham Center for Chemical Genomics, 2011)
Calls of active or inactive are those of the source.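 The calls were made as follows: active = mean EC50 of 20 µM or lower; inactive = the rest.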

Target: CHO-CHOP luciferase reporter, UPR activation, luminescence
Assay: PERK-eIF2a-CHOP apoptotic UPR arm activators, SAR follow-up, CHO-CHOP cells, luminescence (AID 540312)
Method in brief: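 System: CHO-CHOP luciferase reporter cell line. Doses: compound dose-response series, final DMSO at most 1%. Detection: luminescence of luciferase reporter using Steady-Glo reagent. Schedule: 16–18 h cell rest, then 6 h compound treatment, 37 °C. Controls: tunicamycin 10 µg/mL as maximal activation, DMSO alone as baseline. Buffer or medium: F12 medium, 10% FBS.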

Row | SMILES | EC50
1 | O=C(Nc1ccc(S(=O)(=O)C2CCCCC2)cc1)c1ccc([N+](=O)[O-])o1 | 0.676 µM
2 | O=C(Nc1nc2ccccc2s1)c1cccnc1 | > 80 µM (inactive)
3 | O=C(Nc1ccc(S(=O)(=O)N2CCOCC2)cc1)c1ccccc1 | > 80 µM (inactive)
4 | O=C(Nc1ccc(S(=O)(=O)N2CCOCC2)cc1)c1ccc([N+](=O)[O-])cc1 | > 80 µM (inactive)
5 | Cc1cc(C)c2nc(NC(=O)c3ccccn3)sc2c1 | 7.56 µM
6 | O=C(Nc1ccc(S(=O)(=O)N2CCOCC2)cc1)c1ccc([N+](=O)[O-])o1 | 2.28 µM
7 | O=C(Nc1ccc(C(=O)N2CCOCC2)cc1)c1ccco1 | > 80 µM (inactive)
8 | CC1CCN(S(=O)(=O)c2ccc(NC(=O)c3ccc([N+](=O)[O-])o3)cc2)CC1 | 0.541 µM
9 | O=C(Nc1nc2c(Cl)cc(Cl)cc2s1)c1ccccn1 | 10.6 µM
10 | CC1CN(S(=O)(=O)c2ccc(NC(=O)c3ccco3)cc2)CC(C)O1 (stereo unspecified) | > 80 µM (inactive)
11 | Fc1cc(F)c2nc(NCc3ccccn3)sc2c1 | > 80 µM (inactive)
12 | O=C(Nc1ccc(S(=O)(=O)N2CCOCC2)cc1)c1ccco1 | > 80 µM (inactive)
13 | O=C(Nc1nc2c(F)cc(F)cc2s1)c1ccncc1 | > 80 µM (inactive)
14 | O=C(Nc1ccc(S(=O)(=O)N2CCOCC2)cc1)c1ccc([N+](=O)[O-])s1 | 13.5 µM
15 | O=C(Nc1nc2c(F)cccc2s1)c1ccccn1 | 5.83 µM
16 | O=C(Nc1ccc(S(=O)(=O)N2CCNCC2)cc1)c1ccc([N+](=O)[O-])o1 | inactive
17 | CC1(C)CCN(S(=O)(=O)c2ccc(NC(=O)c3ccc([N+](=O)[O-])o3)cc2)CC1 | 0.494 µM
18 | O=C(Nc1ccc(S(=O)(=O)N2CCOCC2)cc1)c1cccs1 | > 80 µM (inactive)

More lines, now with the values ahead:

Row | EC50 | SMILES
19 | 1.09 µM | O=C(Nc1ccc(S(=O)(=O)c2ccccc2)cc1)c1ccc([N+](=O)[O-])o1
20 | > 80 µM (inactive) | Cc1ccc(C(=O)Nc2ccc(S(=O)(=O)N3CCOCC3)cc2)o1
21 | 12.6 µM | O=C(Nc1nc2ccc(F)cc2s1)c1ccccn1
22 | > 80 µM (inactive) | O=C(Nc1ccc(S(=O)(=O)N2CCOCC2)cc1)c1ccc(Br)o1
23 | > 80 µM (inactive) | O=C(Nc1cccc(S(=O)(=O)N2CCOCC2)c1)c1ccco1
24 | 0.742 µM | O=C(Nc1ccc(S(=O)(=O)N2CCCC2)cc1)c1ccc([N+](=O)[O-])o1
25 | > 80 µM (inactive) | O=C(Nc1nc2ccccc2s1)c1ccncc1
26 | 1.75 µM | O=C(Nc1ccc(S(=O)(=O)N2CCCCC2)cc1)c1ccc([N+](=O)[O-])o1
27 | > 80 µM (inactive) | O=C(Nc1nc2c(F)cc(F)cc2s1)c1cccnc1
28 | 7.22 µM | O=C(Nc1nc2c(F)cc(F)cc2s1)c1ccccn1
29 | > 80 µM (inactive) | O=C(Nc1nc2ccccc2s1)c1ccccn1
30 | 2.02 µM | O=C(Nc1ccc(S(=O)(=O)N2CCC(O)CC2)cc1)c1ccc([N+](=O)[O-])o1
31 | > 80 µM (inactive) | O=C(Nc1nc2c(F)cc(F)cc2s1)c1ccccc1
